Measurements from ChEMBL document CHEMBL1145326, “Antimycobacterial agents. Novel diarylpyrrole derivatives of BM212 endowed with high activity toward Mycobacterium tuberculosis and low cytotoxicity” (2006).
≈ marks a conversion by molar mass, not a printed value.

Key:
Vero [1] = assay: Protection index, cytotoxicity against Vero cell line/antibacterial activity against Mycobacterium tuberculosis 103471; format: functional
In short: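 Protection index is the ratio of Vero-cell MNTD₅₀ (cell counts after 5-day exposure) to the MIC against M. tuberculosis CIP 103471. The MIC came from 2-fold tube dilution, inoculum 10⁵–10⁶ CFU/mL, 37 °C.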

Vero [2] = assay: Cytotoxicity against Vero cell line; format: functional, Chlorocebus sabaeus
In short: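 Vero cells were cultured for 24 h, then the medium was replaced with medium holding decreasing compound concentrations. After 5 days the cells were trypsinised and counted in a Neubauer chamber, in triplicate. MNTD₅₀ (µg/mL) is the concentration that decreased cell multiplication by less than 50% of control.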

[3] = test system: Mycobacterium tuberculosis; assay: Antibacterial activity against intramacrophagic Mycobacterium tuberculosis; format: functional
[4] = test system: Mycolicibacterium smegmatis; assay: Antibacterial activity against Mycobacterium smegmatis; format: functional
In short: (§1)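 MIC by serial 2-fold tube dilution. Compound DMSO stocks were filter-sterilised (0.2 µm) and diluted in water. Tubes were inoculated with 10⁵–10⁶ CFU/mL of each mycobacterium and incubated at 37 °C for 3–21 days. Each run included a drug-free control tube. Values are in µg/mL.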

Mycobacterium marinum = assay: Antibacterial activity against Mycobacterium marinum; format: functional; in short: as §1
[5] = test system: Mycobacterium tuberculosis; assay: Antibacterial activity against Mycobacterium tuberculosis 103471; format: functional; in short: as §1
Mycobacterium avium = assay: Antibacterial activity against Mycobacterium avium; format: functional; in short: as §1

Row | Compound | PI (Vero [1]) | Maximal non-toxic dose 50 (Vero [2]) | MCC [3] | MIC [4] | MIC (Mycobacterium marinum) | MIC [5] | MIC (Mycobacterium avium)
1 | Cc1c(CN2CCSCC2)cc(-c2ccc(F)cc2)n1-c1ccccc1F | 16 | 8 µg/mL | 3 µg/mL | 8 µg/mL (≈ 20.8 µM) | > 16 µg/mL | 0.5 µg/mL (≈ 1.3 µM) | 8 µg/mL (≈ 20.8 µM)
2 | CO[C@H]1/C=C/O[C@@]2(C)Oc3c(C)c(O)c4c(O)c(c(/C=N/N5CCN(C)CC5)c(O)c4c3C2=O)NC(=O)/C(C)=C\C=C\[C@H](C)[C@H](O)[C@@H](C)[C@@H](O)[C@@H](C)[C@H](OC(C)=O)[C@@H]1C [RIFAMPIN] | 213 | 64 µg/mL | 3 µg/mL | 32 µg/mL (≈ 38.9 µM) | 0.6 µg/mL (≈ 0.729 µM) | 0.3 µg/mL (≈ 0.365 µM) | 0.3 µg/mL (≈ 0.365 µM)
3 | Cc1ccc(-n2c(-c3ccc(F)cc3)cc(CN3CCN(C)CC3)c2C)cc1 | 0.5 | 8 µg/mL |  | > 16 µg/mL | 8 µg/mL (≈ 21.2 µM) | 16 µg/mL (≈ 42.4 µM) | 16 µg/mL (≈ 42.4 µM)
4 | Cc1ccccc1-n1c(-c2ccc(F)cc2)cc(CN2CCSCC2)c1C | 2 | 16 µg/mL |  | > 16 µg/mL | > 16 µg/mL | 8 µg/mL (≈ 21 µM) | 16 µg/mL (≈ 42 µM)
5 | Cc1c(CN2CCSCC2)cc(-c2ccc(F)cc2F)n1-c1ccc(F)cc1 | 32 | 16 µg/mL |  | > 16 µg/mL | 16 µg/mL (≈ 39.8 µM) | 0.5 µg/mL (≈ 1.24 µM) | 16 µg/mL (≈ 39.8 µM)
6 | Cc1ccc(-n2c(-c3ccc(F)cc3)cc(CN3CCSCC3)c2C)cc1 | 32 | 32 µg/mL |  | 16 µg/mL (≈ 42 µM) | 8 µg/mL (≈ 21 µM) | 1 µg/mL (≈ 2.63 µM) | 8 µg/mL (≈ 21 µM)
7 | CN[C@@H]1[C@H](O[C@H]2[C@H](O[C@H]3[C@H](O)[C@@H](O)[C@H](N=C(N)N)[C@@H](O)[C@@H]3N=C(N)N)O[C@@H](C)[C@]2(O)C=O)O[C@@H](CO)[C@H](O)[C@H]1O (stereo in doubt) [STREPTOMYCIN] | >128 | >64 µg/mL |  | 8 µg/mL (≈ 13.8 µM) | 32 µg/mL (≈ 55 µM) | 0.5 µg/mL (≈ 0.86 µM) | 8 µg/mL (≈ 13.8 µM)
8 | Cc1c(CN2CCN(C)CC2)cc(-c2ccc(Cl)cc2Cl)n1-c1ccc(F)cc1 | 2 | 16 µg/mL |  | > 16 µg/mL | > 16 µg/mL | 8 µg/mL (≈ 18.5 µM) | 2 µg/mL (≈ 4.63 µM)
9 | Cc1cccc(-c2cc(CN3CCSCC3)c(C)n2-c2ccc(F)cc2)c1 | 2 | 4 µg/mL |  | > 16 µg/mL | > 16 µg/mL | 2 µg/mL (≈ 5.26 µM) | 8 µg/mL (≈ 21 µM)
10 | Cc1c(CN2CCSCC2)cc(-c2ccc(Cl)cc2Cl)n1-c1ccc(F)cc1 | 32 | 64 µg/mL |  | > 16 µg/mL | > 16 µg/mL | 2 µg/mL (≈ 4.59 µM) | 4 µg/mL (≈ 9.19 µM)
11 | Cc1c(CN2CCN(C)CC2)cc(-c2ccccc2F)n1-c1ccc(F)cc1 |  | 4 µg/mL |  | > 16 µg/mL | > 16 µg/mL | > 16 µg/mL | > 16 µg/mL
12 | Cc1c(CN2CCSCC2)cc(-c2ccc(F)cc2)n1-c1ccc(Cl)cc1Cl | 4 | 4 µg/mL |  | 16 µg/mL (≈ 36.7 µM) | 8 µg/mL (≈ 18.4 µM) | 1 µg/mL (≈ 2.3 µM) | 2 µg/mL (≈ 4.59 µM)
13 | Cc1c(CN2CCN(C)CC2)cc(-c2ccc(F)cc2)n1-c1ccc(Cl)cc1Cl | 0.5 | 2 µg/mL |  | > 16 µg/mL | 8 µg/mL (≈ 18.5 µM) | 4 µg/mL (≈ 9.25 µM) | 4 µg/mL (≈ 9.25 µM)
14 | Cc1c(CN2CCN(C)CC2)cc(-c2ccc(F)cc2F)n1-c1ccc(F)cc1 | 2 | 8 µg/mL |  | > 16 µg/mL | > 16 µg/mL | 4 µg/mL (≈ 10 µM) | 16 µg/mL (≈ 40.1 µM)
15 | Cc1ccccc1-c1cc(CN2CCN(C)CC2)c(C)n1-c1ccc(F)cc1 |  | 2 µg/mL |  | > 16 µg/mL | > 16 µg/mL | > 16 µg/mL | > 16 µg/mL
16 | Cc1c(CN2CCN(C)CC2)cc(-c2ccc(F)cc2)n1-c1ccc(F)cc1F | 1 | 16 µg/mL |  | > 16 µg/mL | 16 µg/mL (≈ 40.1 µM) | 16 µg/mL (≈ 40.1 µM) | 16 µg/mL (≈ 40.1 µM)
